One block for each compound: values may come before it.
Legend:
SCLC cell line NCI-H510A = assay: SCLC cell viability; type: cell-based; conditions: Homo sapiens, 240 h, read-out: EC50 viability NCI-H510A
AML cell line TF-1a = assay: AML cell viability; type: cell-based; conditions: for EC50: TF-1a, read-out: EC50 viability, AML cell lines
SCLC patients = conditions: cited from earlier work
[1] = target: T1, human recombinant LSD1 enzyme (Homo sapiens, UniProt O60341); assay: LSD1 HTRF assay; type: biochemical
[2] = target: T2, human recombinant LSD2 enzyme (Homo sapiens, UniProt Q8NB78); assay: LSD2 HTRF assay; type: biochemical; conditions: read-out: LSD2 inhibition
T2 sequence (Q8NB78 1-822): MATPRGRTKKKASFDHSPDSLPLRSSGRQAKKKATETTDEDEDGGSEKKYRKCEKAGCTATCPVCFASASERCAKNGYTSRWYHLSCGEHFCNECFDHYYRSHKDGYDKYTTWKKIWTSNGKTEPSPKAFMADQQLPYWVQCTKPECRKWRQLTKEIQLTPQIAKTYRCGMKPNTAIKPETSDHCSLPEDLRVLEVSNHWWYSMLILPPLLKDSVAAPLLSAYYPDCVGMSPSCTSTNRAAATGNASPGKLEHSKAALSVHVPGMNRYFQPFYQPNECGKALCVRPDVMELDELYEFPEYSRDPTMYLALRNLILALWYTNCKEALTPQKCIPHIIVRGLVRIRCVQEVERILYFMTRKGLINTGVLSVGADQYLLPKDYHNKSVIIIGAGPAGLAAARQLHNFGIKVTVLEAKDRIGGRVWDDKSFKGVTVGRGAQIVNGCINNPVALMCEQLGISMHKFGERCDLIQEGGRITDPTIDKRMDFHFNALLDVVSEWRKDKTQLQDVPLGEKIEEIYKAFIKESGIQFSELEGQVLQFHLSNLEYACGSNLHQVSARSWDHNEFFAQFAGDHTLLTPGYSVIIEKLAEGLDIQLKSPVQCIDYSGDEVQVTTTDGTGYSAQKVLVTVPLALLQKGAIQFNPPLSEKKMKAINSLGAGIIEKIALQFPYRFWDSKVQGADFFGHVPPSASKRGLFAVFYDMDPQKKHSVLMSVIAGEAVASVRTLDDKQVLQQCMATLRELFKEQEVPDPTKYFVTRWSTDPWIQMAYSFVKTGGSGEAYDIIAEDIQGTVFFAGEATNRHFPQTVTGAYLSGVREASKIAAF

[3] = target: INSM1/LSD1 interaction in NCI-H510A cells (Homo sapiens, UniProt O60341); assay: INSM1/LSD1 interaction ELISA on NCI-H510A lysates; type: cell-based; conditions: 24 h, 2000, 200, 20 and 2 nM
[4] = Stability in aqueous buffer; type: physicochemical; conditions: aqueous buffer at 37 °C, LCMS, day 6
In short: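 A 20 mM DMSO solution of test compound was diluted with PBS and held at 37 °C. Samples were analysed by LCMS at T = 0, 4 and 6 days, using one of three compound-specific HPLC method conditions.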

[5] = target: T1, human recombinant LSD1 enzyme; conditions: incubation at 10-fold IC50, 100-fold dilution
[6] = system: GRP gene expression in NCI-H510A cells; assay: GRP gene expression by qRT-PCR; type: cell-based; conditions: 6 days, 2000, 200, 20 and 2 nM
In short: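 NCI-H510A SCLC cells (mycoplasma-free) seeded at 0.5 million per 5 mL complete RPMI-1640 (10% FBS, 2 mM l-glutamine). They were treated with test compound at 2000, 200, 20 and 2 nM for 6 days at 37 °C, 5% CO2. Pellets of 0.5 million cells were PBS-washed and stored at −80 °C, then total RNA was extracted for qRT-PCR of GRP; N = 1, n = 3.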

[7] = target: recombinant LSD1 / GFI1B SNAG domain peptide interaction (Homo sapiens, UniProt O60341); assay: GFI1B-peptide/LSD1 interaction assay; type: binding; conditions: 2 μM, 200 nM, 20 nM and 2 nM
[8] = target: T1, human recombinant LSD1 enzyme; assay: LSD1 peroxidase; type: biochemical
[9] = system: CD11b induction in THP-1 cells; assay: AML differentiation: CD11b by flow cytometry; type: cell-based; conditions: THP-1, 0.02 to 2000 nM, 96 h
LSD1 in NCI-H510A cells = LSD1 in NCI-H510A cells (Homo sapiens, UniProt O60341); assay: LSD1 target engagement; type: cell-based; conditions: 24 h, 2000, 200, 20 and 2 nM
LSD1 in MV(4;11) cells = LSD1 in MV(4;11) cells (Homo sapiens, UniProt O60341); assay: LSD1 target engagement; type: cell-based; conditions: 24 h, 2000, 200, 20 and 2 nM
[10] = cited from earlier work
RR-AML patients = conditions: cited from earlier work

Compound: C#CCN(C)Cc1ccccc1 [pargyline]
- EC50 (SCLC cell line NCI-H510A): > 2000 nM
- EC50 (AML cell line TF-1a): > 2000 nM

Compound: O=C(O)c1ccc(CN2CCC(CN[C@@H]3C[C@H]3c3ccccc3)CC2)cc1 [GSK-2879552]
- fold less active than iadademstat in the (TF-1a) AML viability assays (AML cell line TF-1a): 849 fold
- G3/4 encephalopathy (SCLC patients): 10%
- fold less active than iadademstat in the LSD1 HTRF assay [1]: 491 fold

Compound: c1ccc([C@@H]2C[C@H]2NC2CCNCC2)cc1 [OG-668]
- EC50 (SCLC cell line NCI-H510A): 1.17 nM
- disruption of LSD1/INSM1 PPI [3]: reduction of the LSD1/INSM1 interaction at all four concentrations
- effect on GRP expression [6]: reduce GRP expression at all concentrations
- LSD1 TE (LSD1 in MV(4;11) cells): high LSD1 TE at all concentrations tested
- disruption of LSD1/GFI1B interaction [7]: shows reduction of the LSD1/GFI1B interaction in the 2 μM to 2 nM range

Compound: N[C@H]1CC[C@H](N[C@@H]2C[C@H]2c2ccccc2)CC1 [iadademstat]
- EC50 (SCLC cell line NCI-H510A): 0.16 nM
- safety and tolerability (RR-AML patients): safe and well-tolerated
- effect on GRP expression [6]: most potently inhibits the expression of the neuroendocrine biomarker (including at 2 nM)

Compound: NNCCc1ccccc1 [phenelzine]
- EC50 (SCLC cell line NCI-H510A): > 2000 nM
- T = 6 days purity (parent compound remaining) [4]: 4%
- EC50 (AML cell line TF-1a): > 2000 nM

Second part, led by results:

- fold less active than iadademstat in the LSD1 HTRF assay [1]: 174 fold
Compound: CN1CCN(C(=O)[C@H](CCCN[C@@H]2C[C@H]2c2ccc(F)cc2)NC(=O)c2ccc(-n3ccnn3)cc2)CC1 [bomedemstat]
- fold less active than iadademstat in the (TF-1a) AML viability assays (AML cell line TF-1a): 345 fold

- EC50 (SCLC cell line NCI-H510A): 184 nM
- inhibition at 10 µM [2]: < 50%
- disruption of LSD1/INSM1 PPI [3]: totally inactive
- T = 6 days purity (parent compound remaining) [4]: 72%
- recovery of LSD1 activity upon jump dilution [5]: 62%
- IC50 [8]: 2400 nM
- IC50 ([1]; LSD1 IC50, HTRF assay): 1300 nM
Compound: C/C(=N\NC(=O)c1cccc(S(=O)(=O)N2CCN(C)CC2)c1)c1cc(Cl)ccc1O [seclidemstat]
- effect on GRP expression [6]: does not impact GRP expression
- disruption of LSD1/GFI1B interaction [7]: does not disrupt the LSD1/GFI1B interaction
- induction of CD11b marker [9]: does not induce the CD11b marker
- LSD1 TE (LSD1 in NCI-H510A cells): did not show any significant LSD1 TE at the concentrations tested

- EC50 (SCLC cell line NCI-H510A): 1.77 nM
Compound: COc1ccc(-c2c(-c3ccc(C#N)c(F)c3)nc(N3CCC(N)CC3)n(C)c2=O)cc1F [pulrodemstat]
- half-life ([10]; humans): ≈ 70 h
- adverse events reported ([10]; monotherapy): Thrombocytopenia and neutropenia events

Reference: PMC8669716 (ACS Pharmacology & Translational Science, 2021)
